Experimental data from ChEMBL document CHEMBL1255276, “Reliability of the WIDERYST susceptibility testing system for detection of in vitro antifungal resistance in yeasts” (2008).
≈ marks a conversion by molar mass, not a printed value.

What was measured:
Assay type in all cases: functional
Candida parapsilosis [1] = assay: Antifungal activity against Candida parapsilosis ATCC 22019 by WIDERYST method; conditions: Lodderomyces parapsilosis
How it was run: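 Commercial 96-well panels with lyophilized drugs, the strain serving as a quality control. Ranges: FLC and 5FC 128–0.06 µg/ml; AMB, ITC, VRC and KTC 8–0.004 µg/ml. Inoculum 1 x 10^5 to 5 x 10^5 CFU/ml, 35°C, 24 h, no CO2, plus 24 h if no growth. Video-image read; MIC is 90% (AMB) or 50% (others) growth reduction versus the positive control.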

Candida parapsilosis [2] = assay: Antifungal activity against Candida parapsilosis ATCC 22019 by AFST-EUCAST method; conditions: Lodderomyces parapsilosis
How it was run: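 Microdilution per AFST-EUCAST 7.1, with the strain run as a quality control in each set. RPMI 1640 plus 2% glucose, inoculum 10^5 CFU/ml, flat-bottomed plates. Read spectrophotometrically at 24 and 48 h. MIC endpoint is the lowest concentration giving ≥90% growth reduction versus the drug-free control for AMB, and 50% OD reduction for 5FC and azoles.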

Pichia kudriavzevii [3] = assay: Antifungal activity against Candida krusei ATCC 6258 by AFST-EUCAST method
How it was run: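 AFST-EUCAST microdilution standard for fermentative yeasts (document 7.1). The medium was RPMI 1640 with 2% glucose in flat-bottomed plates, and the inoculum was 10^5 CFU/ml. Endpoints were read spectrophotometrically at 24 and 48 h. The MIC was the lowest concentration giving ≥90% growth reduction versus the drug-free control for AMB, or a 50% OD reduction for 5FC and azoles. Run as a quality-control strain in each set.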

Pichia kudriavzevii [4] = assay: Antifungal activity against Candida krusei ATCC 6258 by CLSI M27-A2 microdilution method
Pichia kudriavzevii [5] = assay: Antifungal activity against Candida krusei ATCC 6258 by WIDERYST method
Candida parapsilosis [6] = assay: Antifungal activity against Candida parapsilosis ATCC 22019 by CLSI M27-A2 microdilution method; conditions: Lodderomyces parapsilosis

CC(=O)N1CCN(c2ccc(OCC3COC(Cn4ccnc4)(c4ccc(Cl)cc4Cl)O3)cc2)CC1 (stereo unspecified) [KETOCONAZOLE] was tested, and the MIC (Candida parapsilosis [1]) was 0.01 µg/mL (≈ 0.0188 µM), the MIC (Candida parapsilosis [2]) was 0.01 µg/mL (≈ 0.0188 µM) and the MIC (Pichia kudriavzevii [3]) was 0.06 µg/mL (≈ 0.113 µM). It also gave an MIC (Pichia kudriavzevii [4]) of 0.12 µg/mL (≈ 0.226 µM), an MIC (Pichia kudriavzevii [5]) of 0.12 µg/mL (≈ 0.226 µM) and an MIC (Candida parapsilosis [6]) of 0.03 µg/mL (≈ 0.0565 µM).

Nc1nc(=O)[nH]cc1F [FLUCYTOSINE] was tested, and the MIC (Candida parapsilosis [1]) was 0.06 µg/mL (≈ 0.465 µM), the MIC (Candida parapsilosis [2]) was 0.12 µg/mL (≈ 0.93 µM) and the MIC (Pichia kudriavzevii [3]) was 1 µg/mL (≈ 7.75 µM). The MIC (Pichia kudriavzevii [4]) was 4 µg/mL (≈ 31 µM), the MIC (Pichia kudriavzevii [5]) was 2 µg/mL (≈ 15.5 µM) and the MIC (Candida parapsilosis [6]) was 0.12 µg/mL (≈ 0.93 µM).

Compound OC(Cn1cncn1)(Cn1cncn1)c1ccc(F)cc1F [FLUCONAZOLE] has an MIC (Candida parapsilosis [1]) of 0.5 µg/mL (≈ 1.63 µM), an MIC (Candida parapsilosis [2]) of 1 µg/mL (≈ 3.27 µM) and an MIC (Pichia kudriavzevii [3]) of 8 µg/mL (≈ 26.1 µM). For the same compound, the MIC (Pichia kudriavzevii [4]) was 16 µg/mL (≈ 52.2 µM), the MIC (Pichia kudriavzevii [5]) was 8 µg/mL (≈ 26.1 µM) and the MIC (Candida parapsilosis [6]) was 1 µg/mL (≈ 3.27 µM).

CCC(C)n1ncn(-c2ccc(N3CCN(c4ccc(OCC5COC(Cn6cncn6)(c6ccc(Cl)cc6Cl)O5)cc4)CC3)cc2)c1=O (stereo unspecified) [ITRACONAZOLE] gave an MIC (Candida parapsilosis [1]) of 0.03 µg/mL (≈ 0.0425 µM), an MIC (Candida parapsilosis [2]) of 0.03 µg/mL (≈ 0.0425 µM) and an MIC (Pichia kudriavzevii [3]) of 0.06 µg/mL (≈ 0.085 µM). The MIC (Pichia kudriavzevii [4]) was 0.12 µg/mL (≈ 0.17 µM), the MIC (Pichia kudriavzevii [5]) was 0.06 µg/mL (≈ 0.085 µM) and the MIC (Candida parapsilosis [6]) was 0.12 µg/mL (≈ 0.17 µM).

C[C@@H](c1ncncc1F)[C@](O)(Cn1cncn1)c1ccc(F)cc1F [VORICONAZOLE] was tested, and the MIC (Candida parapsilosis [1]) was 0.01 µg/mL (≈ 0.0286 µM), the MIC (Candida parapsilosis [2]) was 0.03 µg/mL (≈ 0.0859 µM) and the MIC (Pichia kudriavzevii [3]) was 0.06 µg/mL (≈ 0.172 µM). The MIC (Pichia kudriavzevii [4]) was 0.06 µg/mL (≈ 0.172 µM), the MIC (Pichia kudriavzevii [5]) was 0.06 µg/mL (≈ 0.172 µM) and the MIC (Candida parapsilosis [6]) was 0.03 µg/mL (≈ 0.0859 µM).

In the case of C[C@@H]1[C@H](O)[C@@H](C)/C=C/C=C/C=C/C=C/C=C/C=C/C=C/[C@H](O[C@@H]2O[C@H](C)[C@@H](O)[C@H](N)[C@@H]2O)C[C@@H]2O[C@](O)(C[C@@H](O)C[C@@H](O)[C@H](O)CC[C@@H](O)C[C@@H](O)CC(=O)O[C@H]1C)C[C@H](O)[C@H]2C(=O)O [AMPHOTERICIN B], the MIC (Candida parapsilosis [1]) is reported as 0.06 µg/mL (≈ 0.0649 µM), the MIC (Candida parapsilosis [2]) is reported as 0.12 µg/mL (≈ 0.13 µM) and the MIC (Pichia kudriavzevii [3]) is reported as 0.12 µg/mL (≈ 0.13 µM). It also gave an MIC (Pichia kudriavzevii [4]) of 0.5 µg/mL (≈ 0.541 µM), an MIC (Pichia kudriavzevii [5]) of 0.12 µg/mL (≈ 0.13 µM) and an MIC (Candida parapsilosis [6]) of 0.25 µg/mL (≈ 0.271 µM).
